# In the library only some 4.3% were active in any assay of this set; here they are far more common.
# TAAR1 agonist – agonists of human TAAR1; Q96RJ0; CHO RD-HGA16 TAAR1, Fluo-8 calcium fluorescence; vehicle wells 0%, saturating PEA agonist 100%; activation, % at 3 µM; actives 0.99% (n = 360,000);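 active = activation above the mean activation of all test compounds in the run plus 3 SD, cut at about 38% in these data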
#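 System: CHO-derived RD-HGA16 cells with stable Gα16 and human TAAR1 / Times: 17-24 h plating, Fluo-8 75 min 37 °C, 30 min RT / Technique: calcium-sensitive Fluo-8 signal, excitation 470-495, emission 515-575 nm / Measure: % activation relative to PEA EC100 response / Benchmarks: DMSO and PEA EC100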
# CHO parental Ca – counter-screen: ATP calcium response change in parental CHO cells. parental CHO-K1, ATP-induced calcium, Fluo-8 fluorescence. actives 0.63% (n = 330,000). AID 463079. inhibition, % at 5.6 µM;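 active = inhibition above that plate's mean sample inhibition plus 3 SD, cut at about 26% in these data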;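 also: 0% = ATP-challenged DMSO wells and 100% = DMSO wells without ATP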
#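 Measured by: calcium-sensitive Fluo-8 fluorescence / Test system: CHO parental line / Controls: ATP-challenged DMSO wells low, unchallenged DMSO wells high / Measure: % inhibition / Compound: single nominal dose of 5.6 µM per compound / Replicates: single well per compound, no replicates / Reagent: ATP as calcium-mobilizing challenge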
# OX1R antag-1 – human HCRTR1 antagonism; inhibition, % at 5 µM; CHO/OX1R cells, Fluo-8 calcium fluorescence, orexin A; actives 0.43% (n = 330,000); O43613;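 active = inhibition above its plate's threshold, mean inhibition of all tested compounds on the plate plus 3 SD, cut at about 37% in these data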;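 also: 0% = orexin A challenge wells and 100% = SB-334867-A antagonist wells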
# Target sequence (O43613 whole entry, looked up): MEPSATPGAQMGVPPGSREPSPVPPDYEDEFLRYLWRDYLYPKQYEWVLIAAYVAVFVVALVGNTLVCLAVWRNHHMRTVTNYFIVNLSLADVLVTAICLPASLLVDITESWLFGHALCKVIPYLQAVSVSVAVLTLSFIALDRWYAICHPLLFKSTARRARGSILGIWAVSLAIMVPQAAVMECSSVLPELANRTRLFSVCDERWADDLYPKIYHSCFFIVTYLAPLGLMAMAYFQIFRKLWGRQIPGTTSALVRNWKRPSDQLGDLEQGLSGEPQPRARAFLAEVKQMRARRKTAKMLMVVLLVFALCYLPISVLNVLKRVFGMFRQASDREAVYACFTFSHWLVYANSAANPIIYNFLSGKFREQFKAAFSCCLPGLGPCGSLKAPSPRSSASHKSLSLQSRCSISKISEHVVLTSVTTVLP
# GalR3 antag – human GalR3 antagonism; O60755; HEK293 GalR3-CNG cAMP membrane potential fluorescence; galR3 body fused to GalR1 C-terminus; inhibition, % at 3 µM; actives 0.44% (n = 360,000);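 active = inhibition above the screen-wide average plus 3 SD, cut at about 13% in these data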;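 also: forskolin and galanin both at EC90 stimulate the cells; cAMP rise reported by CNG channel membrane potential dye signal; 0% = forskolin plus galanin with DMSO and 100% = forskolin alone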
# Target sequence (O60755 1-299 limits assumed): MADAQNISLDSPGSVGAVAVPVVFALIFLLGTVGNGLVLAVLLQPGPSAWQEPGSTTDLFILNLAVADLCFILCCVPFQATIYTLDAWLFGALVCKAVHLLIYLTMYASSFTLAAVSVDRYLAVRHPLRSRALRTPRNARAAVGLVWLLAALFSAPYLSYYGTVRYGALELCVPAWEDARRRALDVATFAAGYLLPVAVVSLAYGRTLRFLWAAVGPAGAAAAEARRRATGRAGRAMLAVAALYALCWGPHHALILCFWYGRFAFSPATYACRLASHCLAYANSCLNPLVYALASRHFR
# TAAR1 antagonist – human TAAR1 antagonism; actives 1.5% (n = 360,000); inhibition, % at 3 µM; CHO RD-HGA16 TAAR1, Fluo-8 calcium fluorescence, antagonist; AID 624466;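 active = inhibition above a per-plate cutoff, the mean inhibition of test compounds on that plate plus 3 SD, cut at about 49% in these data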;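 also: 0% = DMSO plus EC80 beta-PEA response and 100% = DMSO alone without agonist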
#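 test system = CHO RD-HGA16 cells bearing hTAAR1 | replication = singlicate | controls = DMSO-only wells and EC80 β-PEA-stimulated wells | reagent = EC80 β-phenethylamine stimulus | read-out basis = percent inhibition of PEA-evoked calcium signal, max/basal emission ratio | schedule = seeding 17-24 h prior, 75-min 37 °C, 30-min RT dye loading | signal = kinetic Fluo-8 calcium fluorescence measurement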
# OX1R antag-2 – OX1R (human) antagonism; O43613; OX1R-expressing cells, FRET antagonist read-out; AID 485270; inhibition, % at 6.6 µM; actives 1.8% (n = 330,000); in the data active = inhibition mostly above about 38%, no sharp cut-off; inactive = mostly below about 40%;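 also: 0% = agonist challenge alone and 100% = reference antagonist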
# nonsel antag count – nonselective antagonist in TAAR1 antagonist counter-screen. shares compounds with TAAR1 antagonist. counterscreen cell line, calcium fluorescence, antagonist mode. inhibition, % at 3 µM. actives 77% (n = 2,400). AID 651780; in the data active = inhibition above about 22%;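 also: CHO-Ga16 host cells stimulated with ATP at an EC80 level; 0% = agonist EC80 plus vehicle and 100% = vehicle without agonist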
# TAAR1 antag conf – human TAAR1 antagonism, confirmed; TAAR1-expressing cells, fluorescence antagonist read-out; actives 40% (n = 2,400); shares compounds with TAAR1 antagonist; inhibition, % at 3 µM; in the data active = inhibition above about 49%;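 also: CHO-Ga16 host cells challenged with agonist PEA near its EC80; 0% = agonist at EC80 plus vehicle and 100% = vehicle with no agonist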
# Ga16 ag counter – nonselective Ga16 agonism, counter-screen | Ga16-expressing cells, calcium fluorescence, agonist counterscreen | activation, % at 3 µM | shares compounds with TAAR1 antagonist | actives 18% (n = 2,400) | AID 651953; in the data active = activation above about 12%;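 also: 0% = vehicle wells and 100% = saturating stimulus response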
# TAAR1 ag count – TAAR1 agonism, antagonist counter-screen; shares compounds with TAAR1 antagonist; activation, % at 3 µM; actives 2% (n = 2,400); AID 651955; hTAAR1 cell line, fluorescence activation, agonist mode; in the data active = activation above about 37%;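 also: CHO cells stably expressing TAAR1 with calcium dye readout; 0% = DMSO vehicle and 100% = full agonist response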
# * marks the source's active call; other numbers are inactive results; nt = not tested or not shown.
SMILES,TAAR1 agonist,CHO parental Ca,OX1R antag-1,GalR3 antag,TAAR1 antagonist,OX1R antag-2,nonsel antag count,TAAR1 antag conf,Ga16 ag counter,TAAR1 ag count
COc1ccc(NC(=O)CN(c2ccc(OC)cc2)S(=O)(=O)c2ccc(OC)c(OC)c2)cc1,18,-9,-15,2,51*,19,23*,34,6,3
COc1ccccc1-c1ccc(OCCCN2CCC(C(O)(c3ccccc3)c3ccccc3)CC2)cc1,32,nt,nt,4,56*,nt,42*,59*,15*,37
COc1cc2c(cc1OC)-c1cc(Nc3cccc(F)c3)nc(=O)n1CC2,1,nt,nt,5,7,nt,nt,nt,nt,nt
O=C(/C=C/c1ccccc1)Nc1ccc(N2CCCCC2)cc1,23,7,-3,-4,69*,30,30*,65*,28*,61*
CCS(=O)(=O)N1N=C(c2cccs2)CC1c1cc2cc(C)ccc2nc1Cl (configuration not stated),5,-14,-9,-5,50*,18,11,19,10,9
Cn1nc(C(=O)Nc2ccc(S(=O)(=O)N3CCCCC3)cc2)c2ccccc2c1=O,-2,-10,-25,1,96*,8,11,12,2,-1
Cc1ccsc1/C=C1\Oc2cc(O)ccc2C1=O,9,nt,nt,-7,7,nt,nt,nt,nt,nt
CNC(=O)c1cc2c(ccc3ccccc32)o1,2,-1,-24,-8,-4,20,nt,nt,nt,nt
N#Cc1c(N)n[nH]c1Cc1cccc2ccccc12,0,0,-21,-5,-5,50,nt,nt,nt,nt
O=C1NC[C@@H](c2ccccc2)OC(=O)[C@@H](Cc2ccc(F)cc2)CC/C=C/C[C@H]1CC(=O)N(CCO)Cc1ccccc1,35,-31,-13,-4,59*,7,20,32,9,6
Cc1ccc(C)c(NC(=O)C(Sc2nc3ccccc3c(=O)n2CC(C)C)c2ccccc2)c1 (configuration not stated),7,-9,-24,3,56*,16,28*,50*,3,1
COc1ccc2[nH]c(=O)c(CN(Cc3nnnn3Cc3ccco3)C3CCCCC3)cc2c1,25,-34,-24,-4,67*,38,28*,51*,12*,18
COc1cc(/C=C(\C#N)c2nc3ccccc3[nH]2)cc(Br)c1OCc1ccccc1,8,-5,-11,2,60*,24,47*,56*,8,5
COc1ccc(S(=O)(=O)N2CCCCCC2)cc1C(=O)OCc1cccc(OC)c1OC,4,-22,-32,-4,58*,6,22*,43,7,15
COc1ccccc1NS(=O)(=O)c1cc([N+](=O)[O-])ccc1N/N=C/c1c(C)[nH]c2ccccc12,33,41*,46*,-5,58*,15,47*,46,16*,9
COc1ccc(N(C)S(=O)(=O)c2cccc(C(=O)Nc3ccc(-n4cnnn4)cc3)c2)cc1,19,20,11,-1,75*,17,47*,52*,13*,5
C=CC[C@@H](CC(=O)N(CCO)Cc1ccccc1)C(=O)N[C@@H](COC(=O)[C@@H](CC=C)Cc1ccc(F)cc1)Cc1c[nH]c2ccccc12,7,-9,-13,-2,17,4,nt,nt,nt,nt
O=C(CNC(=O)c1ccc(F)cc1)N/N=C/c1cc(Br)ccc1OCc1ccccc1,14,-16,-19,-4,28,1,nt,nt,nt,nt
COc1ccc(-c2csc(NC(=O)CN3C(=O)C4CCCCC4C3=O)n2)cc1OC (configuration not stated),17,-2,-16,-3,52*,14,24*,36,13*,16
Cc1cc(C(=O)CSc2ccc(F)cc2)cc(C)c1OC(=S)N(C)C,4,-1,-14,-1,78*,24,34*,60*,11,8
CCOC(=O)c1cc(-c2ccccc2)nn1CC1CC(c2ccc(Cl)cc2)=NO1 (configuration not stated),13,-10,-4,-2,80*,20,24*,47,6,3
O=C(CN1C(=O)c2ccccc2C1=O)NCc1ccc(F)cc1,0,-7,-10,-9,0,6,nt,nt,nt,nt
CC1Oc2ccccc2N(CC(=O)NC2CCCC2)C1=O (configuration not stated),-3,-15,-15,-4,6,10,nt,nt,nt,nt
Cc1ccc(NC(=O)Cn2cccc2)cc1C,8,2,5,-8,12,15,nt,nt,nt,nt
CCCCCCSc1cccc(-c2nc3ccc(C)cn3c2NCc2ccccc2)c1,5,-24,-31,-6,52*,42,18,18,1,3
SMILES,TAAR1 agonist,CHO parental Ca,OX1R antag-1,GalR3 antag,TAAR1 antagonist,OX1R antag-2,nonsel antag count,TAAR1 antag conf,Ga16 ag counter,TAAR1 ag count
CC(=O)N1CCN(c2ccc(NC(=O)c3ccc(Cl)cc3)cc2)CC1,3,-2,8,-2,15,14,nt,nt,nt,nt
Cc1nn(Cc2c(F)c(F)c(F)c(F)c2F)c(C)c1NC(=O)c1ccc(COc2ccccc2Cl)cc1,nt,nt,nt,-5,nt,nt,14,nt,5,nt
COc1ccc([C@H]2C[C@H](n3cc(COC(=O)c4ccccc4)nn3)[C@@H](O)CN2C(=O)c2cccs2)cc1,1,nt,nt,-4,6,nt,nt,nt,nt,nt
CC1Cc2ccccc2N1C(=O)COC(=O)c1ccco1 (configuration not stated),6,nt,nt,-3,-16,nt,nt,nt,nt,nt
CCCCn1c(NC(C)=O)c(C#N)c2nc3ccccc3nc21,17,-14,-21,-5,2,24,nt,nt,nt,nt
O=C(c1ccc(CSc2nc3ccncc3[nH]2)cc1)N1CCCCCC1,3,-12,-23,0,-33,12,nt,nt,nt,nt
O=C(Nc1ccc(Cl)c(S(=O)(=O)N2CCOCC2)c1)c1cc(-c2ccccn2)nc2ccccc12,25,-1,-26,-4,63*,20,43*,57*,14*,13
CCOc1ccc(C(CCc2ccccc2)NC(=O)c2ccccc2F)cc1OCC (configuration not stated),8,-12,-25,-8,-20,22,nt,nt,nt,nt
c1ccc(CCNc2cc(-c3ccc4ccccc4c3)nc3ccnn23)nc1,1,nt,nt,-3,-2,nt,nt,nt,nt,nt
Cc1cccc(C)c1NC(=O)CN(Cc1ccccc1)Cc1ccccc1,16,nt,nt,-6,62*,nt,23*,26,4,9
COc1ccc(-n2nnnc2SCC(=O)NC2CCS(=O)(=O)C2)cc1 (configuration not stated),3,-16,-11,-7,14,1,nt,nt,nt,nt

# Screens (PubChem)
